Assay [1] has as its target T1, NAD-dependent protein deacetylase sirtuin-2 (Homo sapiens, UniProt Q8IXJ6).
T1 sequence (Q8IXJ6 whole entry): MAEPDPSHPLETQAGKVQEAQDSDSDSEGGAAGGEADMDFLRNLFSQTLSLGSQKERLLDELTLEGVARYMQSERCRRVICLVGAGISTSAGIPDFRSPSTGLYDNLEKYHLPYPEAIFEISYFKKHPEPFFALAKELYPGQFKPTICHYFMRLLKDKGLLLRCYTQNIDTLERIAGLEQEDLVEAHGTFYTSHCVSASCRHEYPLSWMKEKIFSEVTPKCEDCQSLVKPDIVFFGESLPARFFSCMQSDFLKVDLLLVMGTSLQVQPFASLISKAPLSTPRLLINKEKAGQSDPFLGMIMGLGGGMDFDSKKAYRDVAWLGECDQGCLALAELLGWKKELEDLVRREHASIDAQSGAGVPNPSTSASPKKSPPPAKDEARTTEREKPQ
The experiment in a line: Inhibition of human SIRT2 using RHKK(Ac)-AMC as substrate preincubated for 10 mins followed by substrate addition by fluorescence assay.

The target in assay [2] is T2, NAD-dependent protein deacetylase sirtuin-1 (Homo sapiens, UniProt Q96EB6).
T2 sequence (Q96EB6 whole entry): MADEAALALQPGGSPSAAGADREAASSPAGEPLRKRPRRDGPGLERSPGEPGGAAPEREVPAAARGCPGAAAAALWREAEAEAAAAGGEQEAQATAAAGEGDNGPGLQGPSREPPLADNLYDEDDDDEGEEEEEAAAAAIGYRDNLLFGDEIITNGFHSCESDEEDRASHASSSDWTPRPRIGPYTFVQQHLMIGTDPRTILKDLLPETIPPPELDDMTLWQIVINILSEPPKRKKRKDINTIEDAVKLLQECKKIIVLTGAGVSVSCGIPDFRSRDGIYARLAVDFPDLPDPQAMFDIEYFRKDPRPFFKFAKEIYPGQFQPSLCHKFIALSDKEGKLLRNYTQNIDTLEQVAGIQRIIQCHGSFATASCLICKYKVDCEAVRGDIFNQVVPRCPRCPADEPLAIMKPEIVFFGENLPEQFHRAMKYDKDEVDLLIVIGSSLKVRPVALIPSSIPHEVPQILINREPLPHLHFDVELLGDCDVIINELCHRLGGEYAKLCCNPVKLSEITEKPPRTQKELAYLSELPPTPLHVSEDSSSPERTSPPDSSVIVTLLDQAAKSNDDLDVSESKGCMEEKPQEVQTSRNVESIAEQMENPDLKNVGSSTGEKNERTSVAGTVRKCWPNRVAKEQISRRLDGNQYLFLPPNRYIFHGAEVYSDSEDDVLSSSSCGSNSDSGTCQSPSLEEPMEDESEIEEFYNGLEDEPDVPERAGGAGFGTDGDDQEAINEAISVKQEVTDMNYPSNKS
In words: Inhibition of human SIRT1 using RHKK(Ac)-AMC as substrate preincubated for 10 mins followed by substrate addition by fluorescence assay.

The target of assay [3] is T1, NAD-dependent protein deacetylase sirtuin-2. In words: Inhibition of human SIRT2.
Assay [4] has as its target T2, NAD-dependent protein deacetylase sirtuin-1. The experiment in a line: Inhibition of human SIRT1 by fluorometric assay. In a few lines: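 Fluorescence-based homogeneous assay with ZMAL (Cbz-Lys(acetyl)-AMC) substrate at 10,5 µM final and NAD+ at 500 µM final, in Tris/NaCl/KCl buffer pH 8.0 with 5% (v/v) DMSO final. Incubated 4 h at 37 °C, then stopped with trypsin/nicotinamide for 20 min at 37 °C. Read at ex 390/em 460 nm against no-inhibitor controls, at least duplicates.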

Assay [5] deals with T3, NAD-dependent protein deacetylase sirtuin-2 (Homo sapiens) (UniProt Q8IXJ6).
T3 sequence (whole entry): T1 sequence (Q8IXJ6 whole entry)
The experiment in a line: Inhibition of N-terminal his6-tagged human SIRT2 (25 to 389 amino acids) using ZMAL as substrate at 250 uM after 4 hrs by fluorescence-based microplate reader method. The gist of the method: (§1)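 Fluorogenic deacetylation assay: hSirt1 133-747 or hSirt2 25-389 in 50 mM Tris, 137 mM NaCl, 2.7 mM KCl, pH 8.0, with NAD+ 500 µM and ZMAL (Cbz-Lys(acetyl)-AMC) 10,5 µM final, inhibitor in DMSO (5% v/v final). Control conversion kept near 15-30%. 4 h at 37 °C, then trypsin/nicotinamide stop for 20 min at 37 °C. Fluorescence read at 390/460 nm. % inhibition taken against no-inhibitor controls. At least duplicates.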

The target of assay [6] is T4, NAD-dependent protein deacetylase sirtuin-1 (Homo sapiens) (UniProt Q96EB6).
T4 sequence (whole entry): T2 sequence (Q96EB6 whole entry)
The experiment in a line: Inhibition of GST-tagged human SIRT1 (133 to 747 amino acids) using ZMAL as substrate at 200 uM after 4 hrs by fluorescence-based microplate reader method.

Assay [7] addresses T3, NAD-dependent protein deacetylase sirtuin-2 (Homo sapiens). In words: Inhibition of N-terminal his6-tagged human SIRT2 (25 to 389 amino acids) using ZMAL as substrate at 50 uM after 4 hrs by fluorescence-based microplate reader method. In a few lines: as §1
In assay [8] the target is T2, NAD-dependent protein deacetylase sirtuin-1. The experiment in a line: Inhibition of GST-tagged human SIRT1 (133 to 747 amino acids) using ZMAL as substrate after 4 hrs by fluorescence-based microplate reader method.
The target in assay [9] is T3, NAD-dependent protein deacetylase sirtuin-2 (Homo sapiens). The experiment in a line: Inhibition of N-terminal his6-tagged human SIRT2 (25 to 389 amino acids) using ZMAL as substrate at 500 uM after 4 hrs by fluorescence-based microplate reader method. The gist of the method: as §1
The target is the same in assay [10]. In words: Inhibition of N-terminal his6-tagged human SIRT2 (25 to 389 amino acids) using ZMAL as substrate at 10 uM after 4 hrs by fluorescence-based microplate reader method. The gist of the method:
as §1

The target is the same in assay [11]. In words: Inhibition of SIRT2 in human HeLa cells assessed as tubulin acetylation at 10 uM after 1 hr by Western blotting method. Type of assay: cell-based. In a few lines:
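HeLa cells grown in high-glucose DMEM with 10% FCS and kanamycin at 37 °C, 5% CO2. 1.5 x 10^4 cells per well were plated overnight, then exposed to compound for 1 h from 10 mM DMSO stocks, with DMSO vehicle controls. Cells were lysed in reducing sample buffer and run on SDS-PAGE/PVDF. Blots were probed for acetyl-α-tubulin Lys40 (6-11B-1) and then GAPDH. Values were normalized to the mean control on the same blot.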
For orientation: A western blot detects proteins with antibodies after separation by electrophoresis.

Assay [12] shares this target. The experiment in a line: Inhibition of SIRT2 in human HeLa cells assessed as tubulin hyperacetylation at 10 uM after 1 hr by DAPI staining-based immunofluorescence microscopy relative to control. Type of assay: cell-based. The gist of the method: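 HeLa cells, 0.5 x 10^4 per 12 mm coverslip, were plated overnight, then exposed for 1 h to 10 µM compound added from 10 mM DMSO stocks, with DMSO vehicle controls. The microtubule network was immunostained for acetylation and nuclei were counterstained with DAPI, followed by immunofluorescence microscopy.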

The target in assay [13] is T1, NAD-dependent protein deacetylase sirtuin-2. The experiment in a line: Inhibition of N-terminal his6-tagged human SIRT2 (25 to 389 amino acids) using ZMAL as substrate after 4 hrs by fluorescence-based microplate reader method.

Structures can show the parent of a compound that is named as a salt. The source made the active and inactive calls. No cut-off for these calls is given here. Where a SMILES comes first, the peptide text is derived from it. Bridges are numbered along the chain shown (N, C = ends). The star is where a group is joined. Tfa = O=C(C(F)(F)F)* Some results are limits rather than exact numbers.

Broadly, the IC50 is the point on the concentration scale where inhibition reaches its midpoint. By inhibition is commonly meant the change of the read-out against control, counted positive when it falls.

As to `COc1ccc2ccccc2c1Cn1cnc2sc3c(c2c1=O)CCC(NCc1cccnc1)C3` (stereo unspecified), the results for the concentration for half-maximal inhibition (IC50) in assay [1] and in assay [2] were 1.45 µM and greater than 100 µM, respectively.
In turn, `CC(C)[C@@H]1NC(=O)[C@H](Cc2c[nH]cn2)NC(=O)[C@H](Cc2ccc(O)cc2)NC(=O)[C@H]([C@@H](C)O)NC(=O)[C@H](Cc2c[nH]cn2)NC(=O)[C@H](Cc2ccc(O)cc2)NC(=O)CSC[C@@H](C(N)=O)NC(=O)[C@H](Cc2ccc(O)cc2)NC(=O)[C@H](Cc2ccc(O)cc2)NC(=O)[C@H](CC(N)=O)NC(=O)[C@H]([C@@H](C)O)NC(=O)[C@H](CCCNC(=N)N)NC(=O)[C@H](CCCNC(=N)N)NC(=O)[C@H](CCCCNC(=O)C(F)(F)F)NC1=O` ({CH2CO}-YHTYHVK(Tfa)RRTNYYC-NH2; thioether N-14) yielded an IC50 in [3] of 0.001 µM.
For `N#C/C(=C/c1ccc(-c2cc(Cl)ccc2Cl)o1)C(=O)Nc1cccc2ncccc12`, the half-inhibitory concentration (IC50) in assay [4] was greater than 40 µM.
For `Cc1cc(C)nc(SCC(=O)Nc2ncc(C)s2)n1`, the inhibition in assay [5] was 24%; in assay [6] it was less than 10%.
`Cc1ccccc1Cc1cnc(NC(=O)CSc2ncccn2)s1`: the inhibition in [7] was less than 10%; in assay [6], 11%.
Take `Cc1cc(C)nc(SCC(=O)Nc2nnc(C)s2)n1`: the inhibition in assay [7] and in assay [6] was less than 10% throughout.
For the compound `CCc1cc(CC)nc(SCC(=O)Nc2ncc(Cc3ccc(OC)cc3)s2)n1`, the inhibition in assay [7] was 48%; in assay [6], 17%.
Consider `Cc1cc(O)nc(SCC(=O)Nc2ncc(Cc3cccc4ccccc34)s2)n1`, for which the inhibition in assay [7] is 35%; in assay [6] it was less than 10%.
For `Cc1cc(C)nc(SCC(=O)Nc2ncc(Cc3cccc4ccccc34)s2)n1`, the inhibition in [6] is less than 10%. In addition, the IC50 in assay [8] was greater than 50 µM.
For `CCCCCC(=O)Nc1ncc(Cc2cccc3ccccc23)s1`, the inhibition in [9] was 77%; in assay [10], less than 10%; in [7], 48%; in assay [6] it was less than 10%.
Turning to `Cc1cc(C)nc(SCC(N)=O)n1`, the inhibition in assay [7] and in assay [6] was less than 10% each time.
Consider `Cc1cc(C)nc(SCC(=O)Nc2ncc(Cc3cccc4ccc(Cl)cc34)s2)n1`, for which the inhibition entry in assay [11] and in assay [12] was “Active” each time. This compound had an inhibition in assay [6] of 29%. For the same compound, the half-inhibitory concentration (IC50) in assay [13] was 0.18 µM.
As to `CC(=O)Nc1ncc(Cc2cccc3ccccc23)s1`, the inhibition in [9] was 84%; in [7], less than 10%; in [6] it was less than 10%.
With `Cc1cc(C)nc(SCC(=O)Nc2nnc(-c3ccccc3)s2)n1`, the results for the inhibition in [7] and in assay [6] were 20% and less than 10%, respectively.
